This note sets out measurements from ChEMBL document CHEMBL3097999, “Synthesis and biological evaluation of novel substituted 1,3,4-thiadiazole and 2,6-di aryl substituted imidazo [2,1-b] [1,3,4] thiadiazole derivatives” (2014).

Type in all cases: functional
Common to all, as to settings: read-out: DIZ

In assay [1] the test system is Candida albicans. The assay is described as follows: Antimicrobial activity against Candida albicans at 0.5 mg/ml by well plate method. The method, boiled down: (§1)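 Fungal well-plate diffusion against Candida albicans, Aspergillus flavus and Chrysosporium keratinophilum. Compounds in DMSO at 1 and 0.5 mg/mL, with fluconazole as the reference drug. Activity scored as the zone of inhibition.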

Assay [2] deals with Candida albicans. The assay is described as follows: Antimicrobial activity against Candida albicans at 1 mg/ml by well plate method. The method, boiled down: as §1
For assay [3], the system named is Chrysosporium keratinophilum. The assay is described as follows: Antimicrobial activity against Chrysosporium keratinophilum at 0.5 mg/ml by well plate method. In short, it runs like this:
as §1

The test system of assay [4] is Aspergillus flavus. The assay is described as follows: Antimicrobial activity against Aspergillus flavus at 0.5 mg/ml by well plate method. In short, it runs like this: as §1
Assay [5] concerns Chrysosporium keratinophilum. The assay is described as follows: Antimicrobial activity against Chrysosporium keratinophilum at 1 mg/ml by well plate method. The method, boiled down:
as §1

The test system of assay [6] is Aspergillus flavus. The assay is described as follows: Antimicrobial activity against Aspergillus flavus at 1 mg/ml by well plate method. In short, it runs like this: as §1
Assay [7] deals with Pseudomonas aeruginosa. The assay is described as follows: Antimicrobial activity against Pseudomonas aeruginosa at 0.5 mg/ml by well plate method. In short, it runs like this:
(§2)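 Agar well-plate diffusion against E. coli, B. subtilis and P. aeruginosa. Test compounds dissolved in DMSO at 1 and 0.5 mg/mL and placed in wells. Streptomycin was the reference drug. Read-out is the zone of inhibition.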

The subject of assay [8] is Pseudomonas aeruginosa. The assay is described as follows: Antimicrobial activity against Pseudomonas aeruginosa at 1 mg/ml by well plate method. The method, boiled down:
as §2

The test system of assay [9] is Bacillus subtilis. The assay is described as follows: Antimicrobial activity against Bacillus subtilis at 0.5 mg/ml by well plate method. The method, boiled down:
as §2

Assay [10] concerns Bacillus subtilis. The assay is described as follows: Antimicrobial activity against Bacillus subtilis at 1 mg/ml by well plate method. In short, it runs like this: as §2
In assay [11] the test system is Escherichia coli. The assay is described as follows: Antimicrobial activity against Escherichia coli at 0.5 mg/ml by well plate method. In short, it runs like this:
as §2

Assay [12] deals with Escherichia coli. The assay is described as follows: Antimicrobial activity against Escherichia coli at 1 mg/ml by well plate method. In short, it runs like this: as §2

As to `CC(C)(C)C(=O)Nc1nnc(-c2ccc(N3CCOCC3)c([N+](=O)[O-])c2)s1`, the zone of inhibition at 500 µg/mL in the assay with Candida albicans [1] worked out at 3 mm; in assay [3] it was 2 mm; in the assay with Aspergillus flavus [4] it was 2 mm; in the assay with Pseudomonas aeruginosa [7], 10 mm; in the assay with Bacillus subtilis [9], 9 mm; with Escherichia coli [11] it was 10 mm. The zone of inhibition at 1000 µg/mL in the assay with Candida albicans [2] came to 5 mm; in assay [5] it was 4 mm; in the assay with Aspergillus flavus [6] it was 5 mm; with Pseudomonas aeruginosa [8] it was 13 mm; with Bacillus subtilis [10], 11 mm; in the assay on Escherichia coli [12], 12 mm.

Take `CC(C)(C)C(=O)Nc1nnc(-c2ccc(N3CCC(c4ccc(C(F)(F)F)cc4)CC3)c([N+](=O)[O-])c2)s1`: the zone of inhibition at 500 µg/mL with Candida albicans [1] was 4 mm; in assay [3], 5 mm; with Aspergillus flavus [4], 5 mm; in the assay with Pseudomonas aeruginosa [7], 6 mm; in the assay on Bacillus subtilis [9], 5 mm; in the assay on Escherichia coli [11] it was 5 mm. Also, the zone of inhibition at 1000 µg/mL came to 7 mm in the assay on Candida albicans [2]; 7 mm in [5]; 8 mm in the assay with Aspergillus flavus [6]; 7 mm in the assay on Pseudomonas aeruginosa [8]; 7 mm in the assay with Bacillus subtilis [10]; 8 mm in the assay on Escherichia coli [12].

For `CC(C)(C)C(=O)Nc1nnc(-c2ccc(NC3CCCC3)c([N+](=O)[O-])c2)s1`, the zone of inhibition at 500 µg/mL with Candida albicans [1] was 2 mm; in assay [3], 2 mm; with Aspergillus flavus [4], 2 mm; in the assay on Pseudomonas aeruginosa [7], 2 mm; with Bacillus subtilis [9], 3 mm; with Escherichia coli [11], 4 mm. For the same compound, the zone of inhibition at 1000 µg/mL with Candida albicans [2] was found to be 5 mm; in [5] it was 4 mm; in the assay on Aspergillus flavus [6], 4 mm; with Pseudomonas aeruginosa [8], 3 mm; in the assay on Bacillus subtilis [10] it was 4 mm; in the assay with Escherichia coli [12], 6 mm.
